Screening data as filed in PubChem BioAssay.
Sampled rows, rich in hits. Any-hit rate of the full collection: about 4.6%.
TAAR1 ag – human TAAR1 agonists, primary screen, Fluo-8 calcium fluorescence, CHO RD-HGA16 cells; vehicle wells 0%, saturating PEA agonist 100%; activation, % at 3 µM; 0.99% of 360,000 active; AID 624467, 2012;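 active = activation above the mean activation of all test compounds in the run plus 3 SD, cut at about 38% in these data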
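Test system: RD-HGA16 (CHO) cells co-expressing Gα16 and hTAAR1 | Doses: Single dose, 3 µM | Schedule: 17-24 h seeding, 75 min 37 °C dye, 30 min RT | Evaluation: % activation from peak over basal fluorescence ratio, DMSO-to-PEA scaled | Technique: Kinetic Fluo-8 calcium fluorescence | Benchmarks: Low control DMSO, high control PEA (EC100)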
TAAR1 antagonist – human TAAR1 antagonists, primary screen, Fluo-8 calcium fluorescence, CHO RD-HGA16 cells; antagonist; inhibition, % at 3 µM; 1.5% of 360,000 active; AID 624466, 2012;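 active = inhibition above a per-plate cutoff, the mean inhibition of test compounds on that plate plus 3 SD, cut at about 49% in these data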;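 note: 0% = DMSO plus EC80 beta-PEA response and 100% = DMSO alone without agonist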
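test system = CHO RD-HGA16 cells bearing hTAAR1 | replication = singlicate | controls = DMSO-only wells and EC80 β-PEA-stimulated wells | reagent = EC80 β-phenethylamine stimulus | read-out basis = percent inhibition of PEA-evoked calcium signal, max/basal emission ratio | schedule = seeding 17-24 h prior, 75-min 37 °C, 30-min RT dye loading | signal = kinetic Fluo-8 calcium fluorescence measurement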
OX1R antag-1 – OX1R (HCRTR1) antagonists, primary screen, fluorescence, CHO/OX1R cells, Fluo-8 calcium, orexin A | Fluo-8 calcium fluorescence | 0.43% of 330,000 active | Orexin/Hypocretin receptor type 1 (Homo sapiens), O43613 | AID 434989, 2010 | inhibition, % at 5 µM;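 active = inhibition above its plate's threshold, mean inhibition of all tested compounds on the plate plus 3 SD, cut at about 37% in these data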;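 note: 0% = orexin A challenge wells and 100% = SB-334867-A antagonist wells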
Target sequence (O43613 whole entry, looked up): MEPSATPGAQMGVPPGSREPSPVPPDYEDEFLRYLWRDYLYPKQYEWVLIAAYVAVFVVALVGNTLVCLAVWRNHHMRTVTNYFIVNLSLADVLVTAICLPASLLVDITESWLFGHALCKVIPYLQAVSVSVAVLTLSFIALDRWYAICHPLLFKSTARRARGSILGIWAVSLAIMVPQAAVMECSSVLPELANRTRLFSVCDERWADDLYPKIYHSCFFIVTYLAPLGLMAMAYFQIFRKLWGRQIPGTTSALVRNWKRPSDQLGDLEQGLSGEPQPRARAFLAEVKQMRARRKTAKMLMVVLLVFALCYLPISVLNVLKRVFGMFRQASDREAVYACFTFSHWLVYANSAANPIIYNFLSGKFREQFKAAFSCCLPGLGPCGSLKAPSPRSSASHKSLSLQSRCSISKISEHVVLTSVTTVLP
CHO parental Ca – ATP-evoked calcium signal inhibitors, parental CHO, primary screen, counter-screen for OX1R antagonist project, cell-based, fluorescence, Fluo-8 calcium dye; parental CHO-K1, ATP-induced calcium, Fluo-8 fluorescence; inhibition, % at 5.6 µM; 0.63% of 330,000 active; AID 463079, 2010;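 active = inhibition above that plate's mean sample inhibition plus 3 SD, cut at about 26% in these data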;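 note: 0% = ATP-challenged DMSO wells and 100% = DMSO wells without ATP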
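Assay system – parental CHO cells · Reagent – ATP stimulus · Detection – intracellular calcium via Fluo-8 no-wash fluorescent dye · Evaluation – percent inhibition of ATP-evoked calcium rise, normalized to controls · Controls – ATP wells versus no-ATP DMSO wells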
GPR7 antag – GPR7 receptor antagonists, primary screen, cell-based, fluorescence, single concentration. GPR7-expressing cells, fluorescence antagonist assay. inhibition, % at 4.4 µM. 1.1% of 290,000 active. AID 1861, 2009; in the data active = inhibition above about 16%, passing the limit was not always enough;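 note: cells stimulated with the agonist NPW; 0% = agonist with vehicle and 100% = vehicle without agonist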
Target sequence (P48145 whole entry, looked up): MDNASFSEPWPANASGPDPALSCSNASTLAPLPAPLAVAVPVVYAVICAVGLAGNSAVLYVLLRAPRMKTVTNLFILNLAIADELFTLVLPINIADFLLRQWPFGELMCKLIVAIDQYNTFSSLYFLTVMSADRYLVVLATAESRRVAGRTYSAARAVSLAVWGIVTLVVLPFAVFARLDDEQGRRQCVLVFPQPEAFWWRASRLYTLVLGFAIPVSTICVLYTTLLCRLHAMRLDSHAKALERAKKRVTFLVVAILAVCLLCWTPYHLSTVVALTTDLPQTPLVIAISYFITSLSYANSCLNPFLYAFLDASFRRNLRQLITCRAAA
OX1R antag-2 – antagonists of human orexin 1 receptor (OX1R); Orexin/Hypocretin receptor type 1 (Homo sapiens), O43613; OX1R-expressing cells, FRET antagonist read-out; inhibition, % at 6.6 µM; 1.8% of 330,000 active; in the data active = inhibition mostly above about 38%, no sharp cut-off; inactive = mostly below about 40%;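 note: 0% = agonist challenge alone and 100% = reference antagonist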
An asterisk follows results filed as active; / = no result shown.

SMILES | TAAR1 ag | TAAR1 antagonist | OX1R antag-1 | CHO parental Ca | GPR7 antag | OX1R antag-2
COC(=O)C1=C(C)N(Cc2ccccc2)C(=NCC(C)C)N[C@H]1c1cccc(F)c1 | 44.4* | 40.2 | 28.7 | 5.0 | / | 3.9
CCOC(=O)c1ccc(S(=O)(=O)N2CCC(C(=O)OCC)CC2)cc1 | 2.5 | 0.5 | -11.6 | -1.7 | 10.1 | 17.3
O=C(N/N=C/c1ccccn1)c1cccc([N+](=O)[O-])c1 | 5.4 | -4.3 | -9.1 | -14.4 | 7.5 | 39.7
COc1ccc(CC(=O)N2CCc3ccccc32)cc1 | 6.2 | -22.5 | -11.8 | -10.2 | 4.3 | 25.6
Cc1noc(C)c1CSCC(=O)Oc1ccc(N(C)S(=O)(=O)c2ccc(Cl)cc2)cc1 | 5.2 | 53.4* | 0.1 | 12.2 | / | 19.0
CC(=O)n1cc([C@H]2C=C(C(=O)N3CCN(Cc4ccccc4)CC3)O[C@@H](OCCCCO)C2)c2ccccc21 | / | / | -21.1 | -23.6 | 8.3 | 27.6
CCOC(=O)N1CCN(c2ccc(C(=O)c3cccc(F)c3)cc2)CC1 | / | / | 3.9 | -10.7 | 16.8 | 17.5
Cc1nc(SCC(=O)Nc2nc3ccccc3s2)c(C#N)c(C)c1C | 4.1 | 9.6 | -16.8 | -17.4 | -9.7 | 53.2*
O=C(COC(=O)c1ccc([N+](=O)[O-])s1)Nc1ccccc1 | 2.4 | 11.4 | 5.7 | -2.3 | -2.5 | 71.5*
O=S1(=O)CC(N2CCC(c3ccccc3)CC2)CN1Cc1ccccc1 (stereo unspecified) | 1.4 | -22.7 | / | / | / | /
COc1ccc(CCC(=O)Nc2ccc(OC)c(S(=O)(=O)N3CCCCC3)c2)cc1OC | 5.8 | 10.3 | -16.3 | -17.2 | / | 6.9
Nc1ncncc1-c1ccc(F)cc1 | 0.8 | -23.0 | / | / | / | /
COc1ccc(OCCN2CCC(C(=O)NC(c3ccc(F)cc3)c3ncccc3C)CC2)cc1 (stereo unspecified) | 2.2 | -1.1 | / | / | / | /
CCCOc1ccc(F)cc1-c1cc(C(=O)NCc2cc(OC)cc(OC)c2)[nH]n1 | 0.1 | 47.6 | / | / | / | /
CC(=O)N1c2ccc(S(=O)(=O)N3CCC(C(=O)Nc4cccc(C)c4)CC3)cc2CC1C (stereo unspecified) | 5.2 | 10.3 | -15.5 | 12.0 | -6.7 | 14.3
Cc1cc(/C=C2\SC(=S)N(C)C2=O)c(C)n1-c1ccc(O)cc1 | 11.4 | -20.3 | -1.3 | 9.4 | -4.6 | 9.6
Fc1ccccc1CNc1nc(NCC2CC2)nc2ccsc12 | 37.9* | 43.7 | / | / | / | /
CC(Oc1cccc(Cl)c1)C(=O)Nc1ccc(S(=O)(=O)N(C)C2CCN(C)CC2)cc1 (stereo unspecified) | 42.3* | 10.9 | 10.1 | -2.4 | / | 1.4
O=C(COC(=O)c1ccc([N+](=O)[O-])s1)Nc1ccc(F)cc1 | 3.6 | 12.7 | 3.1 | -2.0 | / | 41.5*
O=C1[C@H](Cc2ccccc2)NCCCC[C@@H](c2ccc(Cl)cc2)N1Cc1ccc(Cl)cc1 | 41.1* | 13.8 | / | / | / | /
CC1CCCN(S(=O)(=O)c2cc(C(=O)NCCc3ccc(S(N)(=O)=O)cc3)ccc2Cl)C1 (stereo unspecified) | 15.6 | 49.6* | / | / | / | /
Nc1ncncc1-c1ccc([N+](=O)[O-])cc1 | 1.1 | -14.8 | 0.1 | -1.5 | 18.5 | 63.3*
Cc1ccc(CNS(=O)(=O)c2ccc(-n3cccn3)cc2)cc1 | 0.1 | -2.7 | / | / | / | /
CCCCOc1ccc(S(=O)(=O)NC(=O)C2(C)CCN2C(=O)c2c(C)noc2C)cc1 (stereo unspecified) | -0.1 | 10.1 | / | / | / | /
CC[C@H](NC(=O)[C@H]1O[C@@H](n2cnc3c(=O)[nH]c(N)nc32)[C@H](O)[C@@H]1O)c1ccccc1 | 0.9 | -6.8 | / | / | / | /
SMILES | TAAR1 ag | TAAR1 antagonist | OX1R antag-1 | CHO parental Ca | GPR7 antag | OX1R antag-2
CC(O)[C@H]1CC[C@H]2[C@@H]3CC[C@H]4C[C@H](O)CC[C@]4(C)[C@H]3[C@H](O)C[C@]12C (stereo partly specified) | 13.5 | 0.7 | 2.5 | -10.6 | / | 13.1
CCOC(=O)c1ccc(N2CCN(c3ccccc3F)CC2)c(NC(=O)Nc2cccc(OC)c2)c1 | 10.0 | 69.3* | 28.0 | 16.5 | -2.8 | 29.9
O=C(Nc1ccccc1)c1nc[nH]c1C(=O)Nc1ccccc1F | 2.1 | -5.0 | / | / | / | /
CC(C)CC(=O)c1c(O)cc(O)c2c1OC1=C(C(=O)C(C)(C)C(=O)C1(C)C)C2CC(C)C (stereo unspecified) | -1.1 | 6.6 | / | / | / | /
CCCCC(=O)Nc1ncc([N+](=O)[O-])s1 | 8.5 | 18.5 | -13.5 | 5.7 | -6.5 | 48.3
CCN1CCN(CCOc2ccc(Cl)cc2)CC1 | 11.8 | -5.3 | -15.8 | -2.1 | -4.9 | 0.0
CN(C)S(=O)(=O)c1cccc(COC(=O)c2ccc(Cl)cc2O)c1 | 1.6 | 8.3 | 32.9 | 48.2* | 6.0 | 33.8
CCOC(=O)c1ccc(NC(=O)[C@@H]2CCC(=O)N2C2OC(=O)c3c2ccc(OC)c3OC)cc1 (stereo partly specified) | 1.9 | -12.8 | / | / | / | /
O=C(Nc1cccc(NC(=O)c2ccccc2Cl)c1)c1ccc([N+](=O)[O-])o1 | 17.3 | 55.1* | 19.3 | 17.6 | 1.4 | 40.8
COc1cccc(/C=N/NC(=O)c2ccc(OCc3cccc(Br)c3)cc2)c1 | -0.2 | 52.3* | -27.2 | -22.6 | -1.7 | 34.0
O=C(CNc1cccc(Br)c1)Nc1ccc(S(=O)(=O)N2CCCCC2)cc1 | 9.5 | -8.7 | / | / | / | /
CC(=O)C1=C(C)N(Cc2ccc(F)cc2)C(=S)NC1c1ccc(Br)cc1 (stereo unspecified) | 2.3 | 2.7 | / | / | / | /
COC(=O)c1ccc(-c2n[nH]c(=O)c3ccccc23)cc1 | 4.4 | 5.0 | -11.1 | 0.8 | -10.4 | 43.2*
COc1ccc(CNC(=O)CN(c2ccc(C(C)C)cc2)S(=O)(=O)c2c(C)noc2C)cc1 | 1.7 | -17.6 | -27.2 | -26.5 | 7.3 | 9.3
COc1cc(/C=C2\NC(=O)NC2=O)cc(Br)c1OC | 6.8 | 0.7 | -0.1 | -7.8 | 3.1 | -4.4
CN(C)c1ccc(/C=C(\C#N)C(=O)OCC(=O)N(C)C2CCS(=O)(=O)C2)cc1 (stereo unspecified) | 2.5 | 13.7 | 1.2 | -3.7 | / | 35.0*
O=C(NCCC(=O)N1CCN(c2ccccn2)CC1)c1ccc(Cl)cc1 | 3.8 | 7.2 | -19.1 | -8.2 | / | -0.8
O=C(Nc1ccccc1Cl)c1cc[n+](Cc2ccc([N+](=O)[O-])cc2)cc1 | 7.4 | 2.9 | -14.4 | 0.0 | -7.2 | 40.0*
O=C(CSc1ccccc1F)NC(=O)NC1CCCC1 | -2.4 | -6.3 | / | / | / | /
COc1cccc(CNC(=O)[C@H]2CCCN2C(=O)[C@H]2CCCN2C(=O)c2c(F)cccc2F)c1 | 0.4 | 0.0 | / | / | / | /
Cc1ccccc1S(=O)(=O)N1[C@@H](c2ccc(Cl)cc2)C(C(=O)O)=CC[C@H]1c1ccc(Cl)cc1 | -1.4 | 42.6 | 29.4 | -4.9 | / | 35.2
CCN(CC)C(=O)CSc1nc(-c2cccs2)cc(-c2cccs2)c1C#N | 4.5 | 61.1* | 2.7 | 58.0* | -7.8 | 23.9
COc1cccc(CNC(=O)[C@@H]2CCCN2C(=O)[C@@H]2CCCN2S(=O)(=O)c2ccc(OC)c(C)c2)c1 | 2.9 | -0.7 | / | / | / | /
COc1ccccc1CC(=O)O/N=C(\N)c1ccccn1 | 1.4 | 6.6 | -7.4 | 10.9 | -8.2 | 7.9
